These results are taken from ChEMBL document CHEMBL2150941, “Cytotoxic iridoids from the roots of Patrinia scabra” (J Nat Prod, 2012).

Bounds are passed on as bounds.

The test system of one test is HeLa. Kind of test: Cytotoxicity against human HeLa cells after 48 hrs by MTT assay. Format: functional, cell-based. An outline of the steps: (§1)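 Cells kept in DMEM with 10% FBS, penicillin and streptomycin at 37 °C, 5% CO2. Seeded at 2 × 10^4 cells/well, allowed to adhere for 24 h, then exposed for 48 h to graded compound concentrations […], with 5-fluorouracil as positive control. MTT (5 mg/mL stock) added for 4 h at 37 °C, formazan dissolved in DMSO, read at 570 nm. IC50 is the mean of three independent experiments run in duplicate.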
Background: Tetrazolium assays rely on reduction of a dye to a coloured formazan, in cell work by metabolically active cells.

Test [1] can be described thus: Cytotoxicity against human MNK45 cells after 48 hrs by MTT assay. The test is classed as functional, cell-based. To be noted: MNK45, 48 h. An outline of the steps: as §1

In general, IC50 refers to the concentration at which inhibition is half-maximal. A high value points to a need for much substance. In the case of `CC1=CC[C@@H]2[C@H](C)CO[C@]12CO[C@@H]1O[C@H](CO[C@@H]2OC[C@](O)(CO)[C@H]2O)[C@@H](O)[C@H](O)[C@H]1O` [PATRIRIDOSIDE I], the IC50 was above 50 µM in the test with HeLa and 30.9 µM in test [1].
Consider `COC(=O)C1=CO[C@@H](O[C@@H]2O[C@H](CO)[C@@H](O)[C@H](O)[C@H]2O)[C@@H]2[C@H](C)O[C@@H](O)C[C@H]12` [MORRONISIDE], for which the IC50 (with HeLa; in test [1]) was above 50 µM in each case.
For the molecule `C=C1CO[C@]2(CO[C@@H]3O[C@H](CO[C@@H]4OC[C@](O)(CO)[C@H]4O)[C@@H](O)[C@H](O)[C@H]3O)C(C)=CC[C@H]12` [PATRIRIDOSIDE H], the results for the IC50 (in the test with HeLa; in test [1]) were above 50 µM and 9.4 µM, respectively.
On to `C[C@H]1C(=O)OC[C@H]2[C@@H]1C[C@H](O)[C@@]2(C)O` [PATRISCABROL], for which the IC50 (in the test with HeLa; in test [1]) was above 50 µM throughout.
For the molecule `C[C@H]1C(=O)OC[C@H]2[C@@H]1CC[C@@]2(C)O[C@@H]1O[C@H](CO)[C@@H](O)[C@H](O)[C@H]1O` [PATRIRIDOSIDE E], the half-inhibitory concentration (IC50) (with HeLa; in test [1]) was above 50 µM each time.
For the molecule `C[C@@H]1[C@H]2OC[C@@H]3[C@@H]1C[C@H](O)[C@@]3(C)O2`, the concentration for half-maximal inhibition (IC50) (with HeLa; in test [1]) was above 50 µM throughout.
On to `C[C@H]1[C@H]2C[C@H](O)[C@@](C)(O[C@@H]3O[C@H](CO)[C@@H](O)[C@H](O)[C@H]3O)[C@H]2CO[C@@H]1O` [PATRIRIDOSIDE F], for which the IC50 (in the test with HeLa; in test [1]) was above 50 µM throughout.
As for `C[C@@H]1C(=O)OC[C@H]2[C@@H]1C[C@H](O)[C@@]2(C)O` [ISOPATRISCABROL], the IC50 in the test on HeLa was 24.5 µM; in test [1] it was above 50 µM.
Take `C[C@@H]1C[C@@H]2OC=C(C=O)[C@@H]2[C@@H]1CO[C@@H]1O[C@H](CO)[C@@H](O)[C@H](O)[C@H]1O` [PATRIRIDOSIDE D]: the IC50 with HeLa is above 50 µM; in test [1], 15.6 µM.
In the case of `C[C@H]1[C@H]2OC[C@@H]3[C@@H]1C[C@H](O)[C@@]3(C)O2`, the IC50 (in the test on HeLa; in test [1]) was above 50 µM throughout.
As to `C=C1CO[C@]2(CO[C@@H]3O[C@H](CO)[C@@H](O)[C@H](O)[C@H]3O)C(C)=CC[C@H]12` [PATRIRIDOSIDE G], the IC50 with HeLa was above 50 µM; in test [1], 8.7 µM.
With `C=C(CO)[C@H]1C[C@H](OC(=O)CC(C)C)[C@@](C)(O)[C@H]1CO[C@@H]1O[C@H](CO)[C@@H](O)[C@H](O)[C@H]1O` [PATRINIOSIDE], the half-inhibitory concentration (IC50) in the test with HeLa is above 50 µM; in test [1], 23.8 µM.
Take `COC(=O)C1=CO[C@@H](O[C@@H]2O[C@H](CO)[C@@H](O)[C@H](O)[C@H]2O)[C@@H]2[C@H](C)O[C@@H](OC)C[C@H]12`: the IC50 (in the test with HeLa; in test [1]) was above 50 µM throughout.
`C[C@H]1C(=O)OC[C@H]2[C@@H]1C[C@H](O[C@@H]1O[C@H](CO)[C@@H](O)[C@H](O)[C@H]1O)[C@@]2(C)O` [PATRISCABROSIDE I]: the IC50 (in the test with HeLa; in test [1]) was above 50 µM in each case.
Take `C=C[C@H]1[C@H](O[C@@H]2O[C@H](CO)[C@@H](O)[C@H](O)[C@H]2O)OC=C2C(=O)OCC[C@H]21` [SWEROSIDE]: the IC50 with HeLa was above 50 µM; in test [1] it was 11.2 µM.
With `COC(=O)C1=CO[C@@H](O[C@@H]2O[C@H](CO)[C@@H](O)[C@H](O)[C@H]2O)[C@@H]2[C@H](C)O[C@H](O)C[C@H]12`, the IC50 (in the test with HeLa; in test [1]) was above 50 µM in each case.
Turning to `C[C@H]1C(=O)OC[C@H]2[C@@H]1CC[C@@]2(C)O` [SCABROL A], the IC50 (with HeLa; in test [1]) was above 50 µM in each case.
For the molecule `C=C1COC(=O)[C@H]2[C@@H]1C[C@H](O)[C@@]2(C)O` [JATAMANIN A], the IC50 (in the test on HeLa; in test [1]) was above 50 µM each time.
`O=c1[nH]cc(F)c(=O)[nH]1` [FLUOROURACIL]: the IC50 in the test on HeLa amounted to 9.5 µM; in test [1] it was 12 µM.
On the same counts, the results for `COC(=O)C1=CO[C@@H](O[C@@H]2O[C@H](CO)[C@@H](O)[C@H](O)[C@H]2O)[C@@H]2[C@H](C)O[C@H](OC)C[C@H]12` are above 50 µM and above 50 µM.
